Assay results reported in ChEMBL document CHEMBL1130011, “Chemical and biological studies on a series of novel (trans-(1R,2R)-, trans-(1S,2S)-, and cis-1,2-diaminocyclohexane)platinum(IV) carboxylate complexes” (J Med Chem, 1997).

Tests used:
Assay type in all cases: functional, organism-based
[1] = system: Mus musculus; test: Antitumor activity against L1210/0 leukemia cells in mice at the optimal dose of 75 mg/kg/injection (median survival time of [treated mice/control mice])
How it was run: (§1)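 Male B6D2F1 (C57BL/6 × DBA/2) mice were inoculated ip with 1 × 10^5 leukemia cells on day 0. Drug was given ip on days 1, 5 and 9, prepared in water or 0.9% NaCl and administered immediately, over a dose range of 0.5–200 mg/kg/injection. Animals were monitored daily. %T/C = median survival of treated × 100/median survival of controls. Cures were mice alive at day 60.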

[2] = system: Mus musculus; test: Antitumor activity against L1210/cisplatin leukemia cells in mice at the optimal dose of 75 mg/kg/injection (median survival time of [treated mice/control mice]); how it was run: as §1
[3] = system: Mus musculus; test: Antitumor activity against L1210/cisplatin leukemia cells in mice at the optimal dose of 5 mg/kg/injection (median survival time of [treated mice/control mice]); how it was run: as §1
[4] = system: Mus musculus; test: Antitumor activity against M5076 reticulosarcoma grown subcutaneously in mice at the optimal dose of 5 mg/kg/injection
How it was run: (§2)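 Male B6D2F1 (C57BL/6 × DBA/2) mice received 1 × 10^7 M5076 cells sc on day 0. Drug was given ip on days 5, 9, 13 and 17, prepared in water or 0.9% NaCl and given immediately, over a dose range of 0.5–200 mg/kg/injection. Animals were monitored daily. Results are expressed as %T/C (median survival ratio × 100) or as tumor growth delay.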

[5] = system: Mus musculus; test: Antitumor activity against L1210/0 leukemia cells in mice at the optimal dose of 5 mg/kg/injection (median survival time of [treated mice/control mice]); how it was run: as §1
[6] = system: Mus musculus; test: Antitumor activity against L1210/0 leukemia cells in mice at the optimal dose of 200 mg/kg/injection (median survival time of [treated mice/control mice]); how it was run: as §1
[7] = system: Mus musculus; test: Antitumor activity against L1210/0 leukemia cells in mice at the optimal dose of 100 mg/kg/injection (median survival time of [treated mice/control mice]); how it was run: as §1
[8] = system: Mus musculus; test: Antitumor activity against M5076 reticulosarcoma grown subcutaneously in mice at the optimal dose of 100 mg/kg/injection; how it was run: as §2
[9] = system: Mus musculus; test: Antitumor activity against L1210/cisplatin leukemia cells in mice at the optimal dose of 50 mg/kg/injection (median survival time of [treated mice/control mice]); how it was run: as §1
[10] = system: Mus musculus; test: Antitumor activity against L1210/cisplatin leukemia cells in mice at the optimal dose of 200 mg/kg/injection (median survival time of [treated mice/control mice]); how it was run: as §1
[11] = system: Mus musculus; test: Antitumor activity against M5076 reticulosarcoma grown subcutaneously in mice at the optimal dose of 200 mg/kg/injection; how it was run: as §2
[12] = system: Mus musculus; test: Antitumor activity against L1210/0 leukemia cells in mice at the optimal dose of 50 mg/kg/injection (median survival time of [treated mice/control mice]); how it was run: as §1
[13] = system: Mus musculus; test: Antitumor activity against L1210/cisplatin leukemia cells in mice at the optimal dose of 100 mg/kg/injection (median survival time of [treated mice/control mice]); how it was run: as §1
[14] = system: Mus musculus; test: Antitumor activity against L1210/cisplatin leukemia cells in mice at the optimal dose of 25 mg/kg/injection (median survival time of [treated mice/control mice]); how it was run: as §1
[15] = system: Mus musculus; test: Antitumor activity against L1210/0 leukemia cells in mice at the optimal dose of 25 mg/kg/injection (median survival time of [treated mice/control mice]); how it was run: as §1

Substance: CARBOPLATIN
- T/C [1]: 147%
- T/C [2]: 111%

Substance: CISPLATIN
- T/C [3]: 100%
- Tumor growth delay [4]: 16.3 days
- T/C [5]: 300%

Substance: Platinum IV (cis-1,2-diaminecyclohexyl)-trans-(acetate)2 (1,1-cyclobutanedicarboxylate)
- T/C [6]: 112%

Substance: Platinum IV (cis-1,2-diaminecyclohexyl)-trans-(acetate)2 (malonate)
- T/C [6]: 206%

Substance: Platinum IV (cis-1,2-diaminecyclohexyl)-trans-(acetate)2 (oxalate)
- T/C [7]: 159%

Substance: Platinum IV (trans-(1R,2R)-diaminecyclohexyl) (acetate)4
- T/C [6]: 206%

Substance: Platinum IV (trans-(1R,2R)-diaminecyclohexyl)-trans-(acetate)2
- Tumor growth delay [8]: 19.5 days
- T/C [9]: 144%
- T/C [7]: 265%

Substance: Platinum IV (trans-(1R,2R)-diaminecyclohexyl)-trans-(acetate)2 (1,1-cyclobutanedicarboxylate)
- T/C [10]: 100%
- T/C [6]: 112%
- Tumor growth delay [11]: 15.8 days

Substance: Platinum IV (trans-(1R,2R)-diaminecyclohexyl)-trans-(acetate)2 (cyclobutanecarboxylate)2
- T/C [9]: 157%
- T/C [7]: 206%

Substance: Platinum IV (trans-(1R,2R)-diaminecyclohexyl)-trans-(acetate)2 (methylmalonate)
- T/C [10]: 93%
- T/C [6]: 147%
- Tumor growth delay [11]: 21.3 days

Substance: Platinum IV (trans-(1R,2R)-diaminecyclohexyl)-trans-(acetate)2 (oxalate)
- T/C [12]: 171%

Substance: Platinum IV (trans-(1R,2R)-diaminecyclohexyl)-trans-(trifluoroacetate)2 (1,1-cyclobutanedicarboxylate)
- T/C [13]: 205%
- T/C [6]: 253%

Substance: Platinum IV (trans-(1R,2R)-diaminecyclohexyl)-trans-(trifluoroacetate)2 (acetate)4
- T/C [14]: 148%
- T/C [15]: 218%

Substance: Platinum IV (trans-(1R,2R)-diaminecyclohexyl)-trans-(trifluoroacetate)2 (oxalate)
- T/C [9]: 176%
- T/C [12]: > 700%

Substance: Platinum IV (trans-(1S,2S)-diaminecyclohexyl) (acetate)4
- T/C [6]: 194%

Substance: Platinum IV (trans-(1S,2S)-diaminecyclohexyl)-trans-(acetate)2 (cyclobutanecarboxylate)2
- T/C [12]: 182%

Substance: Platinum IV (trans-(1S,2S)-diaminecyclohexyl)-trans-(acetate)2 (oxalate)
- T/C [12]: 135%

Substance: [Pt(O2CCH3)4(dach)]dach
- T/C [6]: 182%
